Changes are numbered by the printed parent chain. Names and notes keep the numbering of the source. Ends that are not written are not given here.
Legend:
NCI-N87 xenograft = assay: NCI-N87 tumor xenograft with IHC; format: in vivo, athymic nude mice
Method in brief: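 Female athymic nude mice (5 weeks old) received 5 × 10^6 NCI-N87 cells s.c. in PBS into the right flank and were randomised at 90–100 mm3 (n = 5/group). Dosing was 4 mg/kg i.v. in DMAC/Tween80/saline (5:10:85), six times at 3-day intervals. Caliper volume (L × W2)/2 was followed to day 28. Paraffin tumour sections were stained for HER2 and Ki-67 (DAB), with IHC score = intensity × fraction (0–300) over 10 fields per sample.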

[1] = Intravenous and oral pharmacokinetic profile; format: in vivo, ICR mice; details: male, ICR, mouse, plasma
[2] = Genotoxicity safety assessment
[3] = molecular target: T1, (His)6-MED23_391–582 / FITC-ELF3_129–145 (Homo sapiens, UniProt Q9ULK4); assay: Fluorescence polarization assay; format: binding; details: negative control
T1 sequence (Q9ULK4 391-582): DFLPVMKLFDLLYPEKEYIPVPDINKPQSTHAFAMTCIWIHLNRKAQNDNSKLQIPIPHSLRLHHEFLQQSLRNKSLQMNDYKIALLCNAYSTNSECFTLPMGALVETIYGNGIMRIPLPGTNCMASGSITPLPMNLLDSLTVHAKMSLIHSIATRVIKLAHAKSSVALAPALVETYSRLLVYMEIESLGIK

Nluc-ELF3^WT = molecular target: T2, Nluc-ELF3^WT (human, UniProt P78545-1 1-371); assay: split reporter
T2 sequence: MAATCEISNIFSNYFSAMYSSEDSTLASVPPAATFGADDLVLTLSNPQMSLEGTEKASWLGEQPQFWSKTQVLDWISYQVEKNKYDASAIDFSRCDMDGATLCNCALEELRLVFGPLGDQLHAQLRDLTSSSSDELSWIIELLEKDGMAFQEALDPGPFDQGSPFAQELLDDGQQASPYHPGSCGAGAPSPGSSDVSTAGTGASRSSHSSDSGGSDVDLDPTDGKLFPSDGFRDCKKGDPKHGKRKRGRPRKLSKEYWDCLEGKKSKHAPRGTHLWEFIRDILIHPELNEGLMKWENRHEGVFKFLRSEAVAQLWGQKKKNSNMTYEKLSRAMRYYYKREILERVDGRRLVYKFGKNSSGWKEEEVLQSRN

(His)6-MED23_(391–582) = molecular target: T3, (His)6-MED23_(391–582) (human, UniProt Q9ULK4 391-582); assay: fluorescence polarisation
T3 sequence: T1 sequence (Q9ULK4 391-582)

[4] = 4 mg/kg IV, compared to untreated control

Which Tumor growth (NCI-N87 xenograft; 4 mg/kg IV every 3 days) does the source give for `CC(=O)N1N=C(c2cccc(O)c2)CC1c1ccc(Cl)cc1` (stereo not drawn) [Compound 15] here?
Its Tumor growth is “significant tumor growth retardation”.

And the “Decrease in proliferation marker Ki67 (IHC)” value (NCI-N87 xenograft; [4])?
Its value is 4.5 fold.

And the “Reduction of HER2 level in the tumor (IHC)” value (NCI-N87 xenograft; [4])?
Its value is 1.8 fold.

What about the half-life ([1]; iv) of the same molecule?
The half-life was 584 ± 166 min.

And the bioavailability ([1]; po)?
The bioavailability was 25.1%.

What about the half-life ([1]; po) of the same molecule?
Its half-life is 654 ± 660 min.

And the Genotoxicity [2]?
Its Genotoxicity is “no association of genotoxicity”.

With `COc1ccc(C2CC(c3ccccc3O)=NN2C(C)=O)c2ccccc12` (stereo not drawn) [Compound 18] as the molecule, how does the “Change of FP signal” value [3] read?
The value was “made no such changes”.

B1: Cluc-MED23_(391-582)^WT (domain or fragment)
chain: T1 sequence (Q9ULK4 391-582)
With B1 as the molecule, how does the “fold change of luciferase activity relative to control” value (Nluc-ELF3^WT) read?
Its value is 5.2 fold.

B2: Cluc-MED23_(391-582)^K397A (domain or fragment)
chain: T1 sequence (Q9ULK4 391-582) with K7A
Which “fold change of luciferase activity relative to control” value (Nluc-ELF3^WT) does the source give for B2 here?
Its value is 4.8 fold.

Does TSSSSDELSWIIELLEK (also: FITC label, position not given here) [FITC-labeled ELF3_(129–145) peptide] bind ((His)6-MED23_(391–582))?
Result: binds

B3: Cluc-MED23_(391-462) (domain or fragment)
chain: DFLPVMKLFDLLYPEKEYIPVPDINKPQSTHAFAMTCIWIHLNRKAQNDNSKLQIPIPHSLRLHHEFLQQSL
For B3, which “fold change of luciferase activity vs control” value (Nluc-ELF3^WT) is on record?
The value was 6 fold.

From paper PMC10173165 (Journal of Advanced Research, 2022)
